Columns and labels:
P2Y purinoceptor 1 [1] = molecular target: T1, P2Y purinoceptor 1 (Homo sapiens, UniProt P47900); experiment: Displacement of [33P]2-MeS-ADP from human cloned P2Y1 receptor expressed in HEK293 cells by SPA analysis; type: cell-based
[2] = Antiplatelet activity in human platelet-rich plasma assessed as inhibition of ADP-induced platelet aggregation in presence of 10 uM ADP
[3] = Trough plasma concentration in rat at 0.5 mg/kg, po after 24 hrs; type: ADME, organism-based; design: dose 0.5 mg/kg, route oral; settings: read-out: Cmin
How it was run: (§1)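 Cassette PK in rats, 0.5 mg/kg iv and 0.5 mg/kg p.o., vehicle 70% water, 10% ethanol, 10% cremophor, 10% N,N-dimethylacetamide; plasma trough concentrations taken 24 h after iv and p.o. dosing.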

[4] = Metabolic stability in human liver microsomes assessed as compound remaining after 10 mins; type: ADME; settings: read-out: Stability
How it was run: (§2)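 Test compound incubated 10 min with 0.5 µM rat or human liver microsomes; percentage of parent remaining measured.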

[5] = Volume of distribution at steady state in rat at 0.5 mg/kg, iv and 0.5 mg/kg, po; type: ADME, organism-based; settings: in vivo, read-out: Vdss; how it was run: as §1
[6] = Metabolic stability in rat liver microsomes assessed as compound remaining after 10 mins; type: ADME; settings: read-out: Stability; how it was run: as §2
[7] = Trough plasma concentration in rat at 0.5 mg/kg, iv after 24 hrs; type: ADME, organism-based; design: dose 0.5 mg/kg, route intravenous; settings: read-out: Cmin; how it was run: as §1
[8] = Total AUC in rat at 0.5 mg/kg, iv; type: ADME, organism-based; design: time AUCmax, dose 0.5 mg/kg, route intravenous; settings: in vivo; how it was run: as §1
[9] = Clearance in rat at 0.5 mg/kg, iv and 0.5 mg/kg, po; type: ADME, organism-based; settings: in vivo; how it was run: as §1
[10] = Oral bioavailability in rat at 0.5 mg/kg; type: ADME, organism-based; settings: in vivo; how it was run: as §1
[11] = Half life in rat at 0.5 mg/kg, iv and 0.5 mg/kg, po; type: ADME, organism-based; settings: in vivo; how it was run: as §1
P2Y purinoceptor 1 [12] = molecular target: T1, P2Y purinoceptor 1; experiment: Inhibition of P2Y1 receptor in human washed platelets assessed as decrease in 2-methylthio-ADP-induced calcium signal transduction pathway activation by FLIPR assay; type: functional
[13] = Antiplatelet activity in human platelet-rich plasma assessed as inhibition of ADP-induced platelet aggregation in presence of 2.5 uM ADP

T1 sequence (P47900 whole entry): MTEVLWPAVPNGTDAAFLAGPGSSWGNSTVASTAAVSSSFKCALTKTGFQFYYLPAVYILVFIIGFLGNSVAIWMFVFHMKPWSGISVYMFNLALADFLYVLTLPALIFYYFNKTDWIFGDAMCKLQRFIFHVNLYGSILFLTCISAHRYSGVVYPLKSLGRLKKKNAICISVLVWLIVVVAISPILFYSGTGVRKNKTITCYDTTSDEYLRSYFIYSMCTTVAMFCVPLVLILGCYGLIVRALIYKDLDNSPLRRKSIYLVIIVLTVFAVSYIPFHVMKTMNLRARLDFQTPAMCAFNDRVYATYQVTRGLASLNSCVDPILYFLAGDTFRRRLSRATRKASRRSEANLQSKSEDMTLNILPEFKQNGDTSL

Row | SMILES | Ki (P2Y purinoceptor 1 [1]) [nM] | IC50 [2] [nM] | IC50 (P2Y purinoceptor 1 [12]) [nM] | other results
1 | CC(C)(C)CN1CCC2(CC1)CN(c1ccccc1Nc1ccc(-c3ccccc3)nn1)c1c(O)ccc(Cl)c12 | 511 | > 40000 | – | –
2 | CC(C)(C)CN1CCC2(CC1)CN(c1ccccc1Nc1nnc(-c3ccc(C(F)(F)F)cc3)s1)c1c(O)ccc(C(F)(F)F)c12 | – | 450 | 0.08 | concentration at 24 h [3]: 12 nM; remaining at 10 min [4]: 86%; Vd [5]: 6 L/kg; remaining at 10 min [6]: 87%; concentration at 24 h [7]: 46 nM; AUC [8]: 4.63 µM·h; clearance [9]: 4 mL/min/kg; bioavailability [10]: 22%; half-life [11]: 24 h
3 | CC(C)(C)CN1CCC2(CC1)CN(c1ccccc1Nc1nnc(-c3cccc(Cl)c3)s1)c1c(O)ccc(Cl)c12 | – | 2600 | 3.6 | –
4 | COC(=O)c1ccc(O)c2c1C1(CCN(CC(C)(C)C)CC1)CN2c1ccccc1Nc1nnc(-c2ccc(C(C)(C)C)cc2)s1 | – | 840 | 0.32 | –
5 | CC(C)(C)CN1CCC2(CC1)CN(c1ccccc1Nc1nnc(-c3ccc(Cl)cc3)s1)c1c(O)ccc(Cl)c12 | – | 1300 | 1.6 | –
6 | CC(C)(C)c1ccccc1Oc1ncccc1Nc1nnc(-c2ccc(C(F)(F)F)cc2)s1 | – | – | – | IC50 [13]: 7500 nM
7 | CC(C)(C)CN1CCC2(CC1)CN(c1ccccc1Nc1nnc(-c3ccccc3)o1)c1c(O)ccc(Cl)c12 | 6.2 | > 10000 | 49 | –
8 | CC(C)(C)CN1CCC2(CC1)CN(c1ccccc1Nc1nnc(-c3ccc(C(C)(C)C)cc3)s1)c1c(O)ccc(C#N)c12 | 9.7 | 1200 | 0.34 | –
9 | CC(C)(C)CN1CCC2(CC1)CN(c1ccccc1Nc1nnc(-c3ccccc3)s1)c1c(O)ccc(C(F)(F)F)c12 | 9.6 | 990 | 0.19 | –
10 | CC(C)(C)CN1CCC2(CC1)CN(c1ccccc1Nc1nnc(-c3ccc(OC(F)(F)F)cc3)s1)c1c(O)ccc(Cl)c12 | – | 900 | 0.63 | concentration at 24 h [3]: 30 nM; remaining at 10 min [4]: 99%; Vd [5]: 2.1 L/kg; remaining at 10 min [6]: 94%; concentration at 24 h [7]: 95 nM; AUC [8]: 6.21 µM·h; clearance [9]: 2.1 mL/min/kg; bioavailability [10]: 28%; half-life [11]: 12 h
11 | CC(C)(C)CN1CCC2(CC1)CN(c1ccccc1Nc1nc(-c3ccccc3)ns1)c1c(O)ccc(Cl)c12 | – | 5400 | 6.4 | –
12 | CC(C)(C)c1ccccc1Oc1ncccc1NC(=O)Nc1ccc(OC(F)(F)F)cc1 | – | 11000 | – | –
13 | Cc1ccc(-c2ccc(Nc3ccccc3N3CC4(CCN(CC(C)(C)C)CC4)c4c(Cl)ccc(O)c43)nc2)cc1 | 343 | > 10000 | – | –
14 | Cc1cc(-c2nnc(Nc3ccccc3N3CC4(CCN(CC(C)(C)C)CC4)c4c(Cl)ccc(O)c43)s2)n(C)n1 | – | 900 | 0.2 | remaining at 10 min [6]: 75%
15 | CC(C)(C)CN1CCC2(CC1)CN(c1ccccc1NC(=O)Nc1nc3ccc(Cl)nc3s1)c1c(O)ccc(Cl)c12 | 8 | 130 | – | concentration at 24 h [3]: 4.1 nM; remaining at 10 min [4]: 100%; Vd [5]: 5.4 L/kg; remaining at 10 min [6]: 86%; concentration at 24 h [7]: 10 nM; AUC [8]: 1.33 µM·h; clearance [9]: 10 mL/min/kg; bioavailability [10]: 36%; half-life [11]: 9.9 h
16 | CN(C)CC(C)(C)COc1cccc(-c2sc(Nc3cccnc3Oc3ccccc3C(C)(C)C)nc2C(F)(F)F)c1 | – | 57000 | – | IC50 [13]: 5200 nM
17 | CC(C)(C)CN1CCC2(CC1)CN(c1ccccc1Nc1cnc(-c3ccccc3)cn1)c1c(O)ccc(Cl)c12 | 49 | > 40000 | – | –
18 | CC(C)(C)CN1CCC2(CC1)CN(c1ccccc1Nc1ncc(-c3ccccc3)s1)c1c(O)ccc(Cl)c12 | 17 | 3700 | 2.3 | –
19 | CC(C)(C)CN1CCC2(CC1)CN(c1ccccc1Nc1nnc(-c3ccccc3Cl)s1)c1c(O)ccc(Cl)c12 | – | 11000 | 9.8 | –
20 | CC(C)(C)CN1CCC2(CC1)CN(c1ccccc1Nc1cc(-c3ccccc3)on1)c1c(O)ccc(Cl)c12 | – | 9000 | – | –
21 | CC(C)(C)CN1CCC2(CC1)CN(c1ccccc1Nc1nnc(-c3cnccn3)s1)c1c(O)ccc(Cl)c12 | – | 930 | 1.5 | remaining at 10 min [6]: 37%
22 | CC(C)(C)CN1CCC2(CC1)CN(c1ccccc1Nc1nnc(-c3ccc(C(C)(C)C)cc3)s1)c1c(O)ccc(C(F)(F)F)c12 | – | 870 | 0.21 | concentration at 24 h [3]: 3.6 nM; remaining at 10 min [4]: 82%; Vd [5]: 1.2 L/kg; remaining at 10 min [6]: 84%; concentration at 24 h [7]: 54 nM; AUC [8]: 6.96 µM·h; clearance [9]: 1.8 mL/min/kg; bioavailability [10]: 14%; half-life [11]: 13 h
23 | CC(C)(C)CN1CCC2(CC1)CN(c1ccccc1Nc1nc(-c3ccccc3)cs1)c1c(O)ccc(Cl)c12 | 20 | > 10000 | 54 | –
24 | CC(C)(C)CN1CCC2(CC1)CN(c1ccccc1Nc1nnc(-c3ccc(OC(F)(F)F)cc3)s1)c1c(O)ccc(F)c12 | 5.3 | 1600 | 2.7 | –

From ChEMBL document CHEMBL3259700, “2-Amino-1,3,4-thiadiazoles in the 7-hydroxy-N-neopentyl spiropiperidine indolinyl series as potent P2Y1 receptor antagonists” (Bioorg Med Chem Lett, 2014)
